We go through 38 compounds from ChEMBL document CHEMBL1137507, “Discovery, synthesis, and structure-activity studies of tetrazole based growth hormone secretagogues” (Bioorg Med Chem Lett, 2007).

In data set [1] the target is T1, Growth hormone secretagogue receptor type 1 (Homo sapiens, UniProt Q92847). Put plainly: Agonist activity at human GHS receptor expressed in H4 glioma cells assessed as intracellular calcium concentration by FLIPR assay. Format: functional, cell-based.
For data set [2], the target named is T1, Growth hormone secretagogue receptor type 1. Put plainly: Displacement of [125I]ghrelin from human GHSR1a after 1 hr. Put shortly:
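Membranes (0.5 ug) from RAGE-based GHSR1a-expressing cells incubated 1 h with 0.02 nM [125I]ghrelin in 25 mM Hepes pH 7.2, 10 mM MgCl2, 2 mM EGTA, 0.1% BSA across a 12-point compound dose range; filtration over polyethylenimine-coated GFB plates, scintillation counting; four-parameter logistic fit, Ki via Cheng-Prusoff; typically tested on three separate occasions.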

In data set [3] the target is Growth hormone secretagogue receptor type 1 (Rattus norvegicus) (UniProt O08725). Put plainly: Agonist activity at GHS receptor in intravenously dosed anesthetized Wistar rat after 15 mins. Format: functional, organism-based.
Data set [4] can be described thus: Oral bioavailability in dog. Format: ADME, organism-based, Canis lupus familiaris. The settings on record: in vivo.
For data set [5], the system named is Canis familiaris. Put plainly: Effect on GH level in Beagle dog at 10 mg/kg, po. In kind it is functional, Canis lupus familiaris. In short, it runs like this:
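Beagle dogs dosed orally at 10 mg/kg alongside vehicle controls; plasma GH followed to 120 min post-dose, read-out as mean peak GH level in ng/mL.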

Data set [6] is described as follows: Oral bioavailability in rat. In kind it is ADME, organism-based. The settings on record: in vivo.

As a reminder, the EC50 is the concentration giving half of the maximal effect. A word on the Ki: it is a measure of affinity in units of concentration, obtained from inhibition or displacement. Lower therefore signals tighter binding. The term ED50 denotes the dose at which the effect has come halfway, by size or by number of responders. By bioavailability is commonly meant dose-corrected exposure relative to a reference, in per cent. Higher therefore signals much systemic uptake.

T1 sequence (Q92847 whole entry): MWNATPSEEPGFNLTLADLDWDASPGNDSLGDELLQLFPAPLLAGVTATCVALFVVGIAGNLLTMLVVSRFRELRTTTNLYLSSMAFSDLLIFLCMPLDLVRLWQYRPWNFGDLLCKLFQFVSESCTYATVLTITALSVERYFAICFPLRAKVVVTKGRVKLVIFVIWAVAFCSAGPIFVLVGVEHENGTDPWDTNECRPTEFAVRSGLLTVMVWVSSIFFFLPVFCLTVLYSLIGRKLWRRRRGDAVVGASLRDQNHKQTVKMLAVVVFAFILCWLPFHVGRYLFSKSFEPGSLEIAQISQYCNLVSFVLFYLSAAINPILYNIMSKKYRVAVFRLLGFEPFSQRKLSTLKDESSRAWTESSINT
Sequence of Growth hormone secretagogue receptor type 1 (Rattus norvegicus) (O08725 whole entry): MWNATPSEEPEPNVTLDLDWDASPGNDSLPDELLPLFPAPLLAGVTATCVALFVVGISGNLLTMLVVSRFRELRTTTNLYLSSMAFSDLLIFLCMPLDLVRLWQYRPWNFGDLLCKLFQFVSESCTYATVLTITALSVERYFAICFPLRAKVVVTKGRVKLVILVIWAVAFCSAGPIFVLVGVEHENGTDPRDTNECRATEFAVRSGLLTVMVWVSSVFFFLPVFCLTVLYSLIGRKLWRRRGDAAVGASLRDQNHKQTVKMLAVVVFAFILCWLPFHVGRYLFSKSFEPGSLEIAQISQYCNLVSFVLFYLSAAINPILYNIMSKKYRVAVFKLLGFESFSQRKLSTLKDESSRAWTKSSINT

Consider `CC(C)(N)C(=O)N[C@H](COCc1ccccc1)c1nnnn1CCCCCNC(=O)OCc1ccccc1`, for which the EC50 in data set [1] stood at 10 nM. For the same compound, in data set [2], the Ki worked out at 320 nM.

Turning to `CC(C)(N)C(=O)N[C@H](COCc1ccccc1)c1nnn(Cc2ccccc2)n1`, the concentration giving a half-maximal response (EC50) in data set [1] worked out at 1120 nM. This compound also yielded an inhibition constant Ki in data set [2] of 4750 nM.

With `CC(C)(N)C(=O)N[C@H](COCc1ccccc1)c1nnnn1CCc1ccccc1NS(C)(=O)=O`, the EC50 in data set [1] was 67 nM. The compound also showed an inhibition constant (Ki) in data set [2] of 2200 nM.

Consider `CC(C)(N)C(=O)N[C@H](COCc1ccccc1)c1nnn(CCCCC#N)n1`, for which the 50% effective concentration (EC50) in data set [1] is 1860 nM. In data set [2], the inhibitory constant (Ki) was above 5000 nM.

With `COC(=O)C(c1ccccc1)n1nnnc1[C@@H](COCc1ccccc1)NC(=O)C(C)(C)N` (some centres not stated), the 50% effective concentration (EC50) in data set [1] is 20 nM. In data set [2], this compound gave a Ki of 470 nM.

Take `CC(C)(N)C(=O)N[C@H](COCc1ccccc1)c1nnn(Cc2cccc(NS(C)(=O)=O)c2)n1`: in data set [1], the concentration giving a half-maximal response (EC50) was determined as 868 nM. Moreover, the inhibitory constant (Ki) in data set [2] is above 5000 nM.

`CCCCNC(=O)CCn1nnnc1[C@@H](CCc1ccccc1)NC(=O)C(C)(C)N`: the EC50 in data set [1] was 49 nM. This compound also registered an inhibition constant Ki in data set [2] of 1370 nM.

Regarding `CCCCNC(=O)CCCn1nnnc1[C@@H](COCc1ccccc1)NC(=O)C(C)(C)N`, the EC50 in data set [1] was determined as 30 nM. The same compound had a Ki in data set [2] of 1780 nM.

Regarding `CC(C)(N)C(=O)N[C@H](COCc1ccccc1)c1nnnn1C/C=C/c1ccccc1`, the EC50 in data set [1] amounted to 12 nM. Further, the Ki in data set [2] was found to be 190 nM. This compound also returned a 50% effective dose (ED50) in data set [3] of 0.0264 µmol/kg.

Consider `CC(C)(N)C(=O)N[C@H](COCc1ccccc1)c1nnn(CC2Cc3ccccc3N2S(C)(=O)=O)n1` (some centres not stated), for which the concentration giving a half-maximal response (EC50) in data set [1] is 546 nM. Also, the Ki in data set [2] is above 5000 nM.

`CCCCNC(=O)CCn1nnnc1[C@@H](COCc1ccccc1)NC(=O)C(C)(C)N`: the EC50 in data set [1] was 42 nM. In addition, in data set [2], affinity was put at a Ki of 2190 nM.

Turning to `CC(C)(N)C(=O)N[C@H](COCc1ccccc1)c1nnnn1Cc1ccccc1`, the EC50 in data set [1] amounted to 99 nM. The affinity in data set [2] corresponds to a Ki of 1900 nM.

In the case of `CN(c1ccccc1CCCn1nnc([C@@H](COCc2ccccc2)NC(=O)C(C)(C)N)n1)S(C)(=O)=O`, the EC50 in data set [1] was found to be 107 nM. In addition, in data set [2], the affinity corresponds to a Ki of 2390 nM.

With `CC(C)(N)C(=O)N[C@H](COCc1ccccc1)c1nnnn1CC#N`, the EC50 in data set [1] came to 29 nM. For the same compound, in data set [2], the inhibition constant (Ki) was determined as 4170 nM.

As for `CC(C)(N)C(=O)N[C@H](COCc1ccccc1)c1nnn(CCc2cc3ccccc3n2S(C)(=O)=O)n1`, the 50% effective concentration (EC50) in data set [1] is 150 nM. In data set [2], the inhibition constant Ki stood at 1270 nM.

Consider `COC(=O)C(c1ccccc1)n1nnc([C@@H](COCc2ccccc2)NC(=O)C(C)(C)N)n1` (some centres not stated), for which the concentration giving a half-maximal response (EC50) in data set [1] amounted to 3170 nM. For the same compound, in data set [2], the Ki was above 5000 nM.

On to `COC(=O)CCn1nnnc1[C@@H](COCc1ccccc1)NC(=O)C(C)(C)N`, for which the EC50 in data set [1] turned out to be 43 nM. Besides, the Ki in data set [2] turned out to be 3380 nM.

Turning to `CC(C)(N)C(=O)N[C@H](COCc1ccccc1)c1nnn(C/C=C/c2ccccc2)n1`, the EC50 in data set [1] stood at 517 nM. Besides, in data set [2], the inhibition constant Ki was above 5000 nM.

As for `COC(=O)CCn1nnnc1[C@@H](Cc1c[nH]c2ccccc12)NC(=O)C(C)(C)N`, in data set [1], the 50% effective concentration (EC50) stood at 200 nM. Moreover, the inhibition constant Ki in data set [2] is above 5000 nM.

For the compound `CC(C)(N)C(=O)N[C@H](COCc1ccccc1)c1nnnn1CCc1nnn[nH]1`, in data set [1], the EC50 worked out at 347 nM. In addition, affinity in data set [2] was put at a Ki of 5000 nM.

In the case of `CC(C)(N)C(=O)N[C@H](COCc1ccccc1)c1nnn(Cc2ccccc2NS(C)(=O)=O)n1`, in data set [1], the EC50 was 426 nM. In addition, the Ki in data set [2] was above 5000 nM.

Consider `CC(C)(N)C(=O)N[C@H](COCc1ccccc1)c1nnnn1CCC(=O)NCc1ccccc1`, for which the EC50 in data set [1] came to 51 nM. Besides, in data set [2], the affinity, expressed as Ki, was 1070 nM.

For the compound `CC(C)(N)C(=O)N[C@H](COCc1ccccc1)c1nnnn1CCCc1ccccc1`, in data set [1], the EC50 worked out at 17 nM. In data set [2], the Ki stood at 200 nM.

Consider `CC(C)(N)C(=O)N[C@H](COCc1ccccc1)c1nnnn1CCC(=O)NCCCc1ccccc1`, for which the EC50 in data set [1] was 59 nM. For the same compound, the Ki in data set [2] stood at 820 nM.

With `CC(C)(N)C(=O)N[C@H](COCc1ccccc1)c1nnnn1CCCCCNS(C)(=O)=O`, the EC50 in data set [1] is 75 nM. In addition, the Ki in data set [2] was above 5000 nM.

With `CN(c1ccccc1CCCn1nnnc1[C@@H](COCc1ccccc1)NC(=O)C(C)(C)N)S(C)(=O)=O`, the half-maximal effective concentration (EC50) in data set [1] amounted to 14 nM. The Ki in data set [2] came out at 1720 nM.

For the compound `CC(C)(N)C(=O)N[C@H](COCc1ccccc1)c1nnnn1CCC#N`, in data set [1], the EC50 stood at 30 nM. Besides, the bioavailability in data set [4] came to 76%; in data set [6], 56%. This compound also displayed an Activity in data set [5] of 30 ng/mL. Moreover, the Ki in data set [2] worked out at 2940 nM. This compound also displayed a 50% effective dose (ED50) in data set [3] of 0.0085 µmol/kg.

Consider `CC(C)(N)C(=O)N[C@H](COCc1ccccc1)c1nnnn1Cc1ccccc1NS(C)(=O)=O`, for which the EC50 in data set [1] stood at 390 nM. Also, the Ki in data set [2] is 4450 nM.

As for `CC(C)(N)C(=O)N[C@H](COCc1ccccc1)c1nnnn1CCC(=O)NCCc1ccccc1`, the concentration giving a half-maximal response (EC50) in data set [1] was determined as 27 nM. Affinity in data set [2] was put at a Ki of 780 nM.

In the case of `CC(C)(N)C(=O)N[C@H](COCc1ccccc1)c1nnn(CCc2ccccc2NS(C)(=O)=O)n1`, the EC50 in data set [1] is 4110 nM. In data set [2], this compound returned a Ki of 2660 nM.

In the case of `CC(C)(N)C(=O)N[C@H](COCc1ccccc1)c1nnnn1CCc1cc2ccccc2n1S(C)(=O)=O`, the EC50 in data set [1] amounted to 4 nM. In addition, the Ki in data set [2] came out at 970 nM. Also, the ED50 in data set [3] is above 0.0174 µmol/kg.

Take `CC(C)(N)C(=O)N[C@H](COCc1ccccc1)c1nnnn1CC1CN(S(C)(=O)=O)c2ccccc21` (some centres not stated): the 50% effective concentration (EC50) in data set [1] was 147 nM. This compound returned an inhibitory constant (Ki) in data set [2] of 1590 nM.

With `CC(C)(N)C(=O)N[C@H](COCc1ccccc1)c1nnnn1Cc1cccc(NS(C)(=O)=O)c1`, the concentration giving a half-maximal response (EC50) in data set [1] was 116 nM. Also, the inhibition constant (Ki) in data set [2] is above 5000 nM.

For the compound `CC(C)(N)C(=O)N[C@H](COCc1ccccc1)c1nnn(Cc2ccc(NS(C)(=O)=O)cc2)n1`, the 50% effective concentration (EC50) in data set [1] is 986 nM. Also, the Ki in data set [2] is above 5000 nM.

With `CC(C)(N)C(=O)N[C@H](COCc1ccccc1)c1nnn(CC#N)n1`, the EC50 in data set [1] was determined as 1520 nM. This compound returned a Ki in data set [2] above 5000 nM.

Consider `CC(C)(N)C(=O)N[C@H](COCc1ccccc1)c1nnnn1CCCCC#N`, for which the EC50 in data set [1] came to 35 nM. Also, the inhibitory constant (Ki) in data set [2] came to 3120 nM.

For `COC(=O)CCCn1nnnc1[C@@H](COCc1ccccc1)NC(=O)C(C)(C)N`, the EC50 in data set [1] worked out at 55 nM. For the same compound, the affinity in data set [2], expressed as Ki, was 2380 nM.

In the case of `CC(C)(N)C(=O)N[C@H](COCc1ccccc1)c1nnnn1Cc1ccc(NS(C)(=O)=O)cc1`, the half-maximal effective concentration (EC50) in data set [1] came out at 259 nM. In addition, the inhibition constant Ki in data set [2] was above 5000 nM.
